In ChEMBL document CHEMBL3872208, “Synthesis and pharmacological characterization of novel N-(trans-4-(2-(4-(benzo[d]isothiazol-3-yl)piperazin-1-yl)ethyl)cyclohexyl)amides as potential multireceptor atypical antipsychotics” (Eur J Med Chem, 2016):
Calls of active or inactive are those of the source. The rule behind the calls is not given here.

Legend:
D(2) dopamine receptor [1] = target: T1, D(2) dopamine receptor (Homo sapiens, UniProt P14416); experiment: Antagonistic activity at D2 receptor (unknown origin) expressed in CHOK1 cells co-expressing G-alpha 15 assessed as inhibition of dopamine-induced calcium flux by fluo-4 dye based FLIPR assay; assay type: functional, cell-based, CHO-K1
T1 sequence (P14416 whole entry): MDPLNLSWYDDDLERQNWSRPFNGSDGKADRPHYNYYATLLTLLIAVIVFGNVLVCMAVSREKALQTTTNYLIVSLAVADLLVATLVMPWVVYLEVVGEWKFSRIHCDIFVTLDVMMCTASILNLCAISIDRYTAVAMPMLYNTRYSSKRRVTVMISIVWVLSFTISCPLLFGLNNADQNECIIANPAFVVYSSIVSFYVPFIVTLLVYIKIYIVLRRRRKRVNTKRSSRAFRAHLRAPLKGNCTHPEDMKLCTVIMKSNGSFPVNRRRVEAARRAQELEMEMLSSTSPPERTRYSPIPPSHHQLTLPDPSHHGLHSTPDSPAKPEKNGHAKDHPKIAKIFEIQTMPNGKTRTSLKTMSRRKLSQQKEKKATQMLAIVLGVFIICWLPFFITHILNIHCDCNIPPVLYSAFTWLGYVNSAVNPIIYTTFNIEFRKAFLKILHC

[2] = target: T2, 5-hydroxytryptamine receptor 2A (Homo sapiens, UniProt P28223); experiment: Displacement of [3H]ketanserin from recombinant human 5-HT2A receptor expressed in HEK293 cell membranes after 60 mins by scintillation counting method
T2 sequence (P28223 whole entry): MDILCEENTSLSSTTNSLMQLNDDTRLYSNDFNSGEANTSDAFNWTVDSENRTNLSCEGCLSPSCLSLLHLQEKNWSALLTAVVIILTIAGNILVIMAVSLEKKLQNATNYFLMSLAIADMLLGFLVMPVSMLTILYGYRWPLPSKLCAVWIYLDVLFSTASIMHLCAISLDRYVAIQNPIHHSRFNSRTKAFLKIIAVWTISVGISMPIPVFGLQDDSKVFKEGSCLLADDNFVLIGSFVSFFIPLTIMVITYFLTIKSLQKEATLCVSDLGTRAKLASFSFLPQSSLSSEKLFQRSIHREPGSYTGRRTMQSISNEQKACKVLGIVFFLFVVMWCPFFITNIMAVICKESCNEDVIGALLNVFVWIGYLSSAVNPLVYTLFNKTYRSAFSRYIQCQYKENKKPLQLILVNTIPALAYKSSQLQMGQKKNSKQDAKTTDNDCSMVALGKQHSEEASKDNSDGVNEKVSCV

[3] = target: T3, 5-hydroxytryptamine receptor 1A (Homo sapiens) (UniProt P08908); conditions: CHO-K1, 10 uM
T3 sequence (whole entry): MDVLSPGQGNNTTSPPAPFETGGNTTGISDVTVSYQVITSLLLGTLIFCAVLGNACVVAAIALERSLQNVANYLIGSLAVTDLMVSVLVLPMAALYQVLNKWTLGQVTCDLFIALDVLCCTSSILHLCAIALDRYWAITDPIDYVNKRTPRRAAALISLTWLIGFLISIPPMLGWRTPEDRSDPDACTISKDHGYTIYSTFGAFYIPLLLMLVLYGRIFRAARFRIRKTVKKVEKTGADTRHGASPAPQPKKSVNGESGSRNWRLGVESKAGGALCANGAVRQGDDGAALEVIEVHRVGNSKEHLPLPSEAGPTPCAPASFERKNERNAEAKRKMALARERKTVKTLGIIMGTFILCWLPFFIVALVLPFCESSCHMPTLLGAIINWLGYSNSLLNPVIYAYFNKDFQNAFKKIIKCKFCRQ

[4] = Half life in Sprague-Dawley rat plasma at 2.0 mg/kg, po administered as single dose by LC-MS/MS analysis; assay type: ADME, organism-based
How it was run: (§1)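 Male SD rats, single dose: 0.5 mg/kg i.v. or 2.0 mg/kg p.o. Vehicle is 5% DMSO, 10% Solutol HS 15 and 85% PBS. Heparinized blood is sampled at 5, 15 and 30 min and at 1, 2, 4, 8 and 24 h after dosing. Plasma is reported in ng/mL and brain in ng/g. F is derived from the p.o. and i.v. arms.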

[5] = target: T2, 5-hydroxytryptamine receptor 2A; experiment: Antagonistic activity at 5-HT2A receptor (unknown origin) expressed in CHOK1 cells co-expressing G-alpha 15 assessed as inhibition of serotonin-induced calcium flux by Fluo-4 based FLIPR assay; assay type: functional, cell-based, CHO-K1
[6] = Ratio of AUC (0 to t) in Sprague-Dawley rat brain to plasma at 2 mg/kg, po; assay type: ADME, organism-based; conditions: brain and plasma, read-out: Ratio AUC
How it was run: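 Male Sprague-Dawley rats given the test compound once orally at 2.0 mg/kg. Vehicle was 5% DMSO, 10% Solutol HS 15 and 85% PBS. Heparinized blood sampled at 5, 15, 30 min and 1, 2, 4, 8, 24 h after dosing; brain concentrations also measured (ng/g). Ratio is brain AUC0-t over plasma AUC0-t.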

[7] = Tmax in Sprague-Dawley rat plasma at 2 mg/kg, po administered as single dose by LC-MS/MS analysis; assay type: ADME, organism-based; how it was run: as §1
Rattus norvegicus [8] = experiment: Reversal of PCP-induced hyperlocomotion activity in ip dosed Sprague-Dawley rat pretreated for 10 mins followed by PCP challenge measured after […]; assay type: functional, organism-based
Rattus norvegicus [9] = experiment: Antipsychotic activity in Sprague-Dawley rat assessed as inhibition of conditioned avoidance behavior at 1.0 to 2.0 mg/kg, ip administered as single dose measured after 1 hr; assay type: functional, organism-based
How it was run: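 Male SD rats (150–180 g, 6 per group) trained in automated shuttle-boxes; only rats exceeding 80% avoidance were used. Single i.p. dose of 1.0 or 2.0 mg/kg given 1 h before a 20-trial session. Read-out is percentage of avoidance (mean ± SEM, n = 6), compared with the vehicle group.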

[10] = target: T2, 5-hydroxytryptamine receptor 2A; experiment: Agonist activity at 5-HT2A receptor (unknown origin) expressed in CHOK1 cells co-expressing G-alpha 15 by Fluo-4 dye based FLIPR assay; assay type: cell-based, CHO-K1
[11] = target: T2, 5-hydroxytryptamine receptor 2A; conditions: CHO-K1, 10 uM
[12] = AUC (0 to t) in Sprague-Dawley rat plasma at 2 mg/kg, po administered as single dose by LC-MS/MS analysis; assay type: ADME, organism-based; how it was run: as §1
D(3) dopamine receptor = D(3) dopamine receptor (Homo sapiens, UniProt P35462); experiment: Antagonistic activity at D3 receptor (unknown origin) expressed in cell membranes assessed as inhibition of quinpirole-induced response after 40 mins by [35S]GTPgammaS binding assay; assay type: functional
Sequence of D(3) dopamine receptor (P35462 whole entry): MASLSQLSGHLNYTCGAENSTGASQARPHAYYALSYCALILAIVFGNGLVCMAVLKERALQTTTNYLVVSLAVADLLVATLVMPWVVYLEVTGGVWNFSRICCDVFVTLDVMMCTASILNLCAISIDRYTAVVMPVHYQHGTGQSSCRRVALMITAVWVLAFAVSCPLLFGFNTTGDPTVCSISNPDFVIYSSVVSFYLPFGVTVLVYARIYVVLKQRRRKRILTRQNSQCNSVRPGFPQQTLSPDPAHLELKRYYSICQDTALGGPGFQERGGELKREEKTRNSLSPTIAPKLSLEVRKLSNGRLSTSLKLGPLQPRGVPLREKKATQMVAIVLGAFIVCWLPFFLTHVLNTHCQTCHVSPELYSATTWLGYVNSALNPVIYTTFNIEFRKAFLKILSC
How it was run: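 Membranes (20 mg membrane protein as printed) incubated 40 min at 30 °C in 50 mM Tris pH 7.4, 5 mM MgCl2, 1 mM EDTA, 100 mM NaCl, 1 mM DTT. Mix contained 0.1 nM [35S]GTPγS, GDP, quinpirole as agonist and varied compound concentrations. Nonspecific binding was taken with Gpp(NH)p. Reaction stopped with ice-cold buffer, then GF/C filtration and scintillation counting. Mean IC50 from two experiments, eight concentrations in duplicate.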

[13] = Apparent clearance in Sprague-Dawley rat plasma at 2 mg/kg, po administered as single dose by LC-MS/MS analysis; assay type: ADME, organism-based; conditions: read-out: CL(app) (converted); how it was run: as §1
[14] = Cmax in Sprague-Dawley rat plasma at 0.5 mg/kg, iv administered as single dose by LC-MS/MS analysis; assay type: ADME, organism-based; parameters: dose 0.5 mg/kg, route intravenous; how it was run: as §1
[15] = AUC (0 to t) in Sprague-Dawley rat plasma at 0.5 mg/kg, iv administered as single dose by LC-MS/MS analysis; assay type: ADME, organism-based; how it was run: as §1
[16] = target: T4, 5-hydroxytryptamine receptor 1A (Homo sapiens, UniProt P08908); experiment: Antagonistic activity at 5-HT1A receptor (unknown origin) expressed in CHOK1 cells co-expressing G-alpha 15 assessed as inhibition of serotonin-induced calcium flux by Fluo-4 based FLIPR assay; assay type: functional, cell-based, CHO-K1
T4 sequence (P08908 whole entry): T3 sequence (whole entry)

[17] = Half life in Sprague-Dawley rat brain at 2 mg/kg, po administered as single dose by LC-MS/MS analysis; assay type: ADME, organism-based; how it was run: as §1
[18] = target: T4, 5-hydroxytryptamine receptor 1A; experiment: Agonist activity at 5-HT1A receptor (unknown origin) expressed in CHOK1 cells co-expressing G-alpha 15 by Fluo-4 dye based FLIPR assay; assay type: cell-based, CHO-K1
[19] = Half life in Sprague-Dawley rat brain at 0.5 mg/kg, iv administered as single dose by LC-MS/MS analysis; assay type: ADME, organism-based; how it was run: as §1
D(2) dopamine receptor [20] = target: T1, D(2) dopamine receptor; experiment: Agonist activity at D2 receptor (unknown origin) expressed in CHOK1 cells co-expressing G-alpha 15 by fluo-4 dye based FLIPR assay; assay type: cell-based, CHO-K1
[21] = AUC (0 to t) in Sprague-Dawley rat brain at 0.5 mg/kg, iv administered as single dose by LC-MS/MS analysis; assay type: ADME, organism-based; how it was run: as §1
[22] = Oral bioavailability in Sprague-Dawley rat brain at 2 mg/kg administered as single dose by LC-MS/MS analysis; assay type: ADME, organism-based; how it was run: as §1
Rattus norvegicus [23] = experiment: Toxicity in Sprague-Dawley rat assessed as cataleptogenic effect by measuring time spent in cataleptic position at 1 to 10 mg/kg, po measured after 0.5 to 2 hrs; assay type: organism-based; conditions: in vivo
How it was run: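 Male SD rats (180–250 g, n = 7) dosed orally at 1.0, 3.0 or 10.0 mg/kg. Forepaws placed on a bar 0.9 cm in diameter, 11 cm high, at 30, 60 and 120 min after dosing. Time held is expressed as a percentage of the 60 s maximum (mean ± SEM).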

O=C(N[C@H]1CC[C@H](CCN2CCN(c3nsc4ccccc34)CC2)CC1)c1ccco1
IC50 (D(2) dopamine receptor [1]): 61.4 nM
Ki [2]: 0.23 nM
inhibition [3]: 115%
half-life [4]: 1.7 h
IC50 [5]: 31.8 nM
Kp [6]: 16.1
Tmax [7]: 0.5 h
Activity (Rattus norvegicus [8]): Dose-dependent effect
inhibition (Rattus norvegicus [9]): Active
EC50 [10]: > 10000 nM
inhibition [11]: 97%
AUC(0-t) [12]: 55 ng·h/mL
IC50 (D(3) dopamine receptor): 1.39 nM
CL/F [13]: 582 mL/min/kg
Cmax [14]: 135 ng/mL
AUC(0-t) [15]: 106 ng·h/mL
IC50 [16]: 46.1 nM
half-life [17]: 16.3 h
EC50 [18]: > 10000 nM
half-life [19]: 15.8 h
EC50 (D(2) dopamine receptor [20]): > 10000 nM
AUC(0-t) [21]: 1070 ng·h/mL
bioavailability [22]: 20.7%
Activity (Rattus norvegicus [23]): Non-Toxic
